Shown are actives, neighbours in structure and some others; about 12% of the full set was active somewhere.
WT yeast gro inh = growth inhibition of WT yeast, mitochondrial fusion screen; mitochondrial fusion phenotypic screen, WT strain; inhibition, % at 10 µM; hit rate 2.1% among 190,000; in the data active means inhibition above about 58%; tested in S. cerevisiae
KCC2 mod = modulators of human KCC2 chloride dependent transport. KCC2 cells, thallium flux FluoZin-2 fluorescence. B-score of Tl+ flux slope (higher = more flux/activation; lower = inhibition) at 10 µM. Q9H2X9. hit rate 2.2% among 190,000;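 active means thallium flux slope and its plate-corrected score both differing from the plate sample mean at a set confidence after two filtering rounds, in either direction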;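 further: slope of fluorescence scaled to starting intensity during 10 to 20 s after thallium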
Diaphorase inh = counter-screen for diaphorase-based assays: diaphorase inhibitors and chemical oxidizers. inhibition, % at 20 µM. AID 1217. diaphorase resazurin-to-resorufin fluorescence, NADH, 16 min; bacterial (C. kluyveri) enzyme, not human. hit rate 0.69% among 190,000;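 active means primary screen inhibition at 20 µM above a set limit, cut at about 50% in these data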;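 further: plate controls were DMSO with full reaction for no effect and wells lacking NADH for full effect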
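Detection: fluorescence of resorufin formed from resazurin, Ex 544/Em 590 nm; test system: Clostridium kluyveri diaphorase enzyme; amount: 0.14 U/mL diaphorase, enzyme working solution; times: 16-min room-temperature incubation before reading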
ROMK primary = modulators of human ROMK potassium channel. Tet-inducible ROMK, thallium flux fluorescence; actives lie on both sides. B-score at 10 µM. hit rate 2% among 130,000. AID 1918;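 active means signal ratio slope over the read window, or its plate-corrected B-score, at least 3 SD from the plate mean, either direction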;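 further: B-score of the F/F0 ratio slope over 7 to 12 s after thallium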
Target sequence (P48048 whole entry, looked up): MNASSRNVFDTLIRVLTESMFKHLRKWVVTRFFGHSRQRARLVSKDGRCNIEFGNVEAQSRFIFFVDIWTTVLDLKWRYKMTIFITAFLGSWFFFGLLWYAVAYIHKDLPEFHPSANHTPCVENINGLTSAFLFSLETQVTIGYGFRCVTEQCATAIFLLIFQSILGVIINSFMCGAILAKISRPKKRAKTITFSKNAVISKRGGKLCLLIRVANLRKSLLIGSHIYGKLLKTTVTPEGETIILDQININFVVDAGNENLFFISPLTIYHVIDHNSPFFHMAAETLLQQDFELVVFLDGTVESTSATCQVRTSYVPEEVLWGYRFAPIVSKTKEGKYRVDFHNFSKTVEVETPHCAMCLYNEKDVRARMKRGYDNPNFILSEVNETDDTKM
L major viab = reduces viability of Leishmania major promastigotes; resazurin fluorescence viability; hit rate 9% among 200,000; AID 1063; inhibition, % at 10 µM; in the data active means inhibition above about 50%;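 further: promastigotes grown with compound for 44 hours at 28 °C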
Diaphorase act = activates diaphorase or chemically reduces, flagging diaphorase assay artifacts; Diaphorase/resazurin coupled assay, resorufin fluorescence, 16 min; active compounds read high; 1 = vehicle wells, 0 = NADH-free wells; hit rate 0.005% among 190,000; activation factor at 20 µM;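 active means diaphorase activity raised at least twofold by the compound at 20 µM; inactive means activation factor below 2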
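Test system: Clostridium kluyveri diaphorase, purified enzyme. Buffer or medium: 50 mM HEPES pH 7.4 buffer plus MgCl2 and Tween 20. Also added: 0.114 mM NADH and 0.1 mM resazurin, final amounts. Dosing: compound 20 µM once, DMSO 1%. Schedule: 16 min enzyme reaction, ambient temperature. Detection: fluorescence of resorufin, 544 nm excitation, 590 nm emission.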
KCC2 secondary = KCC2 (human) modulation, secondary assay; AID 1713; normalised thallium flux (F/F0 slope) at 10 µM; shares compounds with KCC2 mod; hit rate 15% among 3,700; HEK293-KCC2, thallium flux, FluoZin2 fluorescence; active compounds read high;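 active means thallium flux slope above the same plate's solvent-only control mean plus 3 SD; inconclusive means the two replicate wells disagree; inactive means no significant difference from solvent-only control wells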
KCC2 bumet counter = thallium flux despite bumetanide block in KCC2 cells, secondary assay 3. shares compounds with KCC2 mod. HEK293-KCC2 + bumetanide/ouabain, thallium flux FluoZin2; active compounds read high. normalized thallium flux at 10 µM. hit rate 49% among 3,700;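 active means thallium entry rate above the same plate's blocked-transporter control wells by more than 3 SD; inconclusive means the two repeat wells disagree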;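 further: raw slope of fluorescence over initial fluorescence between 10 and 20 s after thallium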
KCC2 secondary2 = KCC2 (human) modulation, second secondary assay; AID 1715; shares compounds with KCC2 mod; normalized thallium flux at 10 µM; HEK293-KCC2, thallium flux FluoZin2 fluorescence; actives lie on both sides; F/F0 rise rate, 10–20 s post-thallium; hit rate 23% among 3,700;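 active means thallium flux slope more than 3 SD above or below the plate's solvent-only control mean, mostly below; inconclusive means the two repeat wells disagreed; inactive means no significant shift from solvent-only controls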;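 further: raw slope with 0.1% DMSO as baseline and bumetanide as block control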
HEK293 Tl flux = acts in parental HEK cells, KCC2 counter-screen; shares compounds with KCC2 mod; HEK293 parental cells, thallium flux FluoZin2, ouabain; baseline-ratio fluorescence slope, 10–20 s after thallium; thallium flux rate (normalised fluorescence) at 10 µM; hit rate 46% among 3,700; AID 1716;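 active means thallium flux rate significantly above the same plate's solvent-only control wells, beyond their mean plus 3 SD; inconclusive means the two replicate wells gave conflicting results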
KCC2 retest ouab = KCC2 (human) modulation, ouabain retest; AID 1717; hit rate 48% among 3,700; raw Tl+ flux slope (below DMSO = inhibition, above = activation) at 10 µM; shares compounds with KCC2 mod; HEK293-KCC2, thallium flux FluoZin2 fluorescence; bidirectional: low = inhibitor, high = activator;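 active means thallium flux slope beyond 3 SD from same-plate DMSO control mean in most replicates, usually higher, sometimes lower; inconclusive means repeat tests gave conflicting results; inactive means no significant difference from controls in most replicates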;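 further: slope of initial-normalized fluorescence between seconds 10 and 20 after thallium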
HEK counter2 = counter-screen for KCC2 modulators: effect in parental HEK293 cells; thallium flux FluoZin-2 fluorescence slope; AID 1718; hit rate 33% among 3,700; shares compounds with KCC2 mod; thallium flux slope at 10 µM;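 active means thallium flux slope above the same plate's solvent-control mean plus 3 SD in both duplicate wells; inconclusive means duplicate wells that disagreed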;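 further: run without ouabain in cells lacking the KCC2 cotransporter; slope of fluorescence scaled to its starting value between 10 and 20 s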
The depositor's hits bear a star; u = inconclusive; x = no result given.

SMILES	WT yeast gro inh	KCC2 mod	Diaphorase inh	ROMK primary	L major viab	Diaphorase act	KCC2 secondary	KCC2 bumet counter	KCC2 secondary2	HEK293 Tl flux	KCC2 retest ouab	HEK counter2
C[n+]1cc(-c2ccccc2)n2c1CCCCC2	8	1.3	1	x	-4	1	x	x	x	x	x	x
CC1CCCN(C(=O)CSc2nnc(-c3c[nH]c4ccccc34)o2)C1 (centres undefined)	-8	-3.8*	15	0.34	2	0.8	0.0056	0.0044	u	0.0076	u	0.0096
CCCCC(CCC(=O)O)(C(=O)OCC)c1csc(Nc2ccc(C)cc2)n1 (centres undefined)	-12	-4.1*	10	1	12	0.9	0.0052	0.004	0.025*	0.0056*	0.013*	u
CCc1ccccc1Nc1nc(N)nc(COC(=O)c2cccn2C)n1	-6	-5.6*	15	0.0079	13	0.8	0.0064	0.0035	0.028	0.0071	0.016	0.0096
O=C(NC(=S)Nc1cccnc1Cl)c1ccco1	10	25*	20	1	-5	0.8	0.02*	0.051*	0.04	u	0.043*	u
CCOC(=O)c1c(NC(=O)CSc2nc3ccccc3c(=O)n2-c2ccc(F)cc2)sc(C(C)=O)c1C	-22	-0.72	9	0.066	17	0.9	x	x	x	x	x	x
Cc1cc(C(=O)NNC(=O)c2ccc(Cl)cc2)no1	x	5.9*	x	0.059	x	x	0.011	0.016*	0.037	0.013*	0.027	0.012*
Cc1ccc(-c2c[nH]c(=S)n2-c2ccccc2)cc1	9	7.3*	20	0.63	-8	0.8	0.012	0.023*	0.037	u	u	u
Cc1ccc(CCNC(=O)c2ccc(CS(=O)(=O)Cc3ccccc3F)o2)cc1	-15	-6.8*	14	-1.5	75*	0.9	0.0064	u	u	0.0074	0.018	0.012
CC(=O)c1cccc(NC(=S)NC(=O)Cc2ccccc2)c1	13	6.2*	-13	0.023	-5	1.1	0.0079	0.0091*	u	0.01*	0.02	u
CNC(=O)CSc1nc(N)c2c3c(sc2n1)CCC3	17	-5.8*	18	x	1	0.8	0.011	0.0065	0.034	0.0077	0.022	0.01
CCOc1ccc(OCc2ccc(C(=O)N3N=C(C(F)F)CC3(O)C(F)F)o2)cc1 (centres undefined)	-9	0.42	17	0.22	-8	0.8	x	x	x	x	x	x
NC(=O)COc1ccccc1/C=C1/SC(=O)N(CC(=O)N2CCc3ccccc3C2)C1=O	-11	-3.4*	20	-2	95*	0.8	0.0058	0.0049	0.023*	0.007	0.016*	0.0091
Cc1sc2ncn(CC(=O)OCC(=O)NC(C)(C)C)c(=O)c2c1C	-12	x	6	x	-1	0.9	0.0068	0.005	0.03	0.008	0.019	0.011
Cc1ccc(-c2csc(Cc3nc(-c4cc5ccccc5oc4=O)cs3)n2)cc1	25	x	14	0.37	-8	0.9	0.017	0.0051	0.029	0.007	0.016	0.0097
O=C(c1ccc(O)cc1)c1ccc(C(=O)c2ccc(O)cc2)cc1	-4	0.72	19	2.1	-8	0.8	0.0081	0.0074	0.027	0.0069	0.019	0.0094
S=c1[nH]nc(COc2cccc(Cl)c2)n1Cc1ccccc1	73*	20*	22	-0.32	-3	0.8	0.01	0.028*	0.034	0.015*	u	0.012*
O=C(Cn1cnc2c(nnn2Cc2ccccc2F)c1=O)OCc1ccccc1	-23	-7.4*	11	x	-7	0.9	0.0082	0.0063	0.033	0.0044	0.015*	0.012
COCCN(C(=O)CNC(=O)c1cccs1)C(C(=O)NC1CCCCC1)c1ccco1 (centres undefined)	54	x	3	-0.031	7	1	0.007	0.0041	0.034	0.0069	0.019	0.011
CCOC(=O)Cn1nc(C)n(-c2ccc(C(C)(C)C)cc2)c1=O	7	x	17	x	-4	0.8	x	x	x	x	x	x
O=C(COc1ccc([N+](=O)[O-])cc1)NN=C1CCCC1	20	-0.59	1	x	-4	1	x	x	x	x	x	x
O=C(NCCCCc1ccccc1)C1CC(c2cccc(F)c2)=NO1 (centres undefined)	x	-2.7*	x	x	x	x	0.0069	0.0037	0.025*	0.0067	0.016	0.0094
N#C/C(=C(/O)c1cccc(F)c1)c1nc2ccccc2s1	x	-3*	x	x	x	x	0.0089	0.006	u	0.0077	0.016*	0.011
O=C(NCCc1ccccc1)/C(=N\O)c1ccccc1	-10	x	12	0.38	-4	0.9	0.006	0.0044	u	0.0072	0.016	0.01
Cc1ccccc1NS(=O)(=O)c1ccc(OCC(=O)NCc2ccccn2)cc1	-13	-0.56	9	-0.98	-1	0.9	x	x	x	x	x	x
SMILES	WT yeast gro inh	KCC2 mod	Diaphorase inh	ROMK primary	L major viab	Diaphorase act	KCC2 secondary	KCC2 bumet counter	KCC2 secondary2	HEK293 Tl flux	KCC2 retest ouab	HEK counter2
COC(=O)c1ccc(C(C(=O)NCc2ccccc2)N(Cc2cccs2)C(=O)c2cnccn2)cc1 (centres undefined)	9	x	11	x	3	0.9	0.0093	0.0059	0.033	0.0085	0.02	0.011
CCCCOc1cccc(C(=O)NC(=S)Nc2cccnc2)c1	18	6*	47	0.15	51*	0.5	0.013*	0.087*	0.036	0.029*	0.052*	0.013*
Cn1c(CNc2cccc(C(F)(F)F)c2)n[nH]c1=S	8	-4*	12	-0.76	-1	0.9	0.0058	0.0049	0.025*	0.0071	u	0.01
Oc1ccccc1C1Nc2cccc3cccc(c23)N1	-23	0.41	34	-0.13	-6	0.7	x	x	x	x	x	x
Cc1ccc(C(=O)Nc2ccc(N3CCCC3)cc2)cc1	-16	0.23	9	0.38	4	0.9	x	x	x	x	x	x
CCOc1cc(N2CCOCC2)c(OCC)cc1NC(=O)COC(=O)[C@@H]1CCCN1S(=O)(=O)c1ccccc1F	-21	-0.73	22	-1	7	0.8	x	x	x	x	x	x
C=CCn1c(SCCCc2ccccc2)nc2c1c(=O)[nH]c(=O)n2C	26	-3.7*	18	x	2	0.8	0.0073	0.0044	0.033	u	0.019	0.01
O=[N+]([O-])c1cc(Br)c(O)c(/C=N/Nc2nnnn2-c2cccc3ccccc23)c1	12	-3.2*	34	2.5	-5	0.7	0.0073	0.004	u	u	u	0.0098
